Structures are written as SMILES. pIC50: −log10 of the molar value. The source made the active and inactive calls. No cut-off for these calls is given here.

Data set [1] concerns Trypanosoma cruzi. The data set can be described thus: Antitrypanosomal activity against Trypanosoma cruzi Tulahuen C4 amastigotes. The class given is functional, organism-based. Summed up: (§1)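 96-well format screens: bloodstream-form T. b. rhodesiense trypomastigotes, T. cruzi amastigotes within infected L6 rat skeletal myoblasts, axenically grown L. donovani amastigotes, and uninfected L6 cells for cytotoxicity. IC50 (μM) obtained by linear regression from sigmoidal dose–inhibition curves.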

The target of data set [2] is Trypanothione reductase (Trypanosoma brucei brucei) (UniProt P39051). Nature of the data set: Inhibition of Trypanosoma brucei brucei trypanothione reductase at <100 uM.
Chain of Trypanothione reductase (Trypanosoma brucei brucei) (P39051 whole entry, looked up): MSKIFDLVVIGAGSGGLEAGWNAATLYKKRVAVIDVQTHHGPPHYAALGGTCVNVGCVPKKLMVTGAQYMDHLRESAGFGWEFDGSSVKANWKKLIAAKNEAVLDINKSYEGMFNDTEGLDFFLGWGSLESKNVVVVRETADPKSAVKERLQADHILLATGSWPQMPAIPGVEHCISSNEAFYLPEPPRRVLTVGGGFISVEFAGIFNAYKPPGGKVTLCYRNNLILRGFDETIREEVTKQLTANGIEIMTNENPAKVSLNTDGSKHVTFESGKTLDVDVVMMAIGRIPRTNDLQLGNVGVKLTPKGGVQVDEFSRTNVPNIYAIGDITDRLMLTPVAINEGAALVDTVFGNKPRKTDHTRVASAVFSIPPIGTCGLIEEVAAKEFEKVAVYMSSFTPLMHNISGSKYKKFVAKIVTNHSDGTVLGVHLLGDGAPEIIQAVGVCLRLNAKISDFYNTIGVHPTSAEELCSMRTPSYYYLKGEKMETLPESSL
Data set [3] concerns Trypanosoma brucei rhodesiense. Nature of the data set: Antitrypanosomal activity against Trypanosoma brucei rhodesiense STIB 900 trypomastigotes. The class given is functional, organism-based. A digest of the protocol: as §1
Another data set has as its system Leishmania donovani. Nature of the data set: Antileishmanial activity against Leishmania donovani MHOM-ET67/L82 amastigotes. The class given is functional, organism-based. A digest of the protocol: as §1
Data set [4] in a line: Selectivity index, ratio of IC50 for rat L6 cells to IC50 for Trypanosoma cruzi Tulahuen C4 amastigotes.
In data set [5] the test system is Trypanosoma cruzi. The data set can be described thus: Ratio of benznidazole IC50 to compound IC50 for Trypanosoma cruzi Tulahuen C4 amastigotes. The class given is functional.
Another data set deals with L6. Nature of the data set: Cytotoxicity against rat L6 cells. The class given is cell-based. A digest of the protocol:
as §1

The test system of data set [6] is Trypanosoma brucei brucei. The data set can be described thus: Activity of Trypanosoma brucei brucei recombinant Type I nitroreductase assessed as oxidised NADH level by spectrophotometric analysis. Summed up: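 His-tagged recombinant TbNTR, purified, assayed spectrophotometrically at 340 nm with nitrotriazole substrate (100 μM) and NADH (100 μM); activity expressed as nmol NADH oxidized min−1 mg−1 enzyme.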

Data set [7] relates to Trypanosoma brucei brucei. Nature of the data set: Antitrypanosomal activity against bloodstream form of Trypanosoma brucei brucei Lister 427 clone 221a. The class given is functional, organism-based. Summed up: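 Bloodstream-form parasites seeded at 1 × 10^3 per ml in growth medium with a range of compound concentrations; where required, TbNTR expression induced with tetracycline (1 μg/mL). Incubation 3 days at 37 °C, then Alamar blue added for a further 16 h. Cell density read and IC50 determined.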

The subject of data set [8] is Trypanosoma brucei brucei. The data set can be described thus: Selectivity ratio of IC50 for Trypanosoma brucei brucei Lister 427 clone 221a overexpressing tet-inducible NTR in absence of tetracycline to IC50 for Trypanosoma brucei brucei overexpressing tet-inducible NTR in presence of tetracyclin.
Data set [9] has as its system Trypanosoma brucei brucei. The data set can be described thus: Antitrypanosomal activity against bloodstream form of Trypanosoma brucei brucei Lister 427 clone 221a overexpressing tet-inducible NTR in presence of tetracycline after 3 days. The settings on record: 72 h.
Data set [10] can be described thus: Selectivity index, ratio of IC50 for rat L6 cells to IC50 for Trypanosoma brucei rhodesiense STIB900 trypomastigotes.
In data set [11] the test system is Trypanosoma brucei brucei. The data set can be described thus: Antitrypanosomal activity against bloodstream form of Trypanosoma brucei brucei Lister 427 clone 221a overexpressing tet-inducible NTR in absence of tetracycline after 3 days. The settings on record: 72 h.
A short description of data set [12]: Selectivity index, ratio of IC50 for rat L6 cells to IC50 for Leishmania donovani MHOM-ET67/L82 amastigotes.

The pIC50 is the IC50 on a negative log10 scale, so that one unit is a factor of ten. As to `O=[N+]([O-])c1nccn1CCCNS(=O)(=O)c1ccc(C(F)(F)F)cc1`, the negative-log IC50 (pIC50) was 5.78 in the data set on Trypanosoma cruzi [1], 4.56 in data set [3], 4.81 in the data set on Leishmania donovani and 3.75 in the data set with L6. Also, in data set [2], the inhibition entry is “inactive”. The selectivity ratio in data set [4] amounted to 106. In addition, the “Ratio IC50” value in the data set on Trypanosoma cruzi [5] came out at 0.9.
Consider `O=C(NCCCCn1cnc([N+](=O)[O-])n1)c1ccc2ccccc2n1`, for which the pIC50 is 6.88 in the data set with Trypanosoma cruzi [1]; 5.40 in data set [3]; 4.87 with Leishmania donovani; below 5.00 in data set [7]; 4.04 in the data set on L6. The result in data set [6] was Active. Also, the selectivity ratio in data set [4] was 691. Also, the “Ratio IC50” value in the data set on Trypanosoma cruzi [5] came to 11.8.
Take `O=C(NCCCCn1cnc([N+](=O)[O-])n1)c1ccc(C(F)(F)F)cc1`: the pIC50 in the data set with Trypanosoma cruzi [1] was 6.75; in [3], 6.30; in data set [9], 6.89; in the data set with Leishmania donovani it was 5.10; in [11], 5.89; in data set [7] it was 6.05. This compound also showed a pIC50 in the data set on L6 of 3.98. In addition, the results for the “Ratio IC50” value (in data set [8]; in the data set with Trypanosoma cruzi [5]) were 10 and 8.9, respectively. Further, the result in data set [6] was Active. The selectivity ratio in [4] turned out to be 591; in data set [10], 208.
Consider `O=C(Cn1cnc([N+](=O)[O-])n1)NCc1ccc(C(F)(F)F)cc1`, for which the pIC50 with Trypanosoma cruzi [1] was 6.01; in [3], 5.19; with Leishmania donovani it was 4.98; in data set [7] it was 5.07; in the data set on L6 it was 3.89. Also, the inhibition entry in data set [2] is “inactive”. The selectivity ratio in data set [4] stood at 133. In the data set with Trypanosoma cruzi [5], the “Ratio IC50” value came to 1.6.
As for `O=C(NCCn1cnc([N+](=O)[O-])n1)c1ccc(C(F)(F)F)cc1`, the negative-log IC50 (pIC50) is 6.36 in the data set on Trypanosoma cruzi [1]; 5.50 in [3]; 7.05 in [9]; 4.48 in the data set with Leishmania donovani; 5.90 in [11]; 5.89 in data set [7]. The same compound showed a pIC50 with L6 below 3.56. In addition, the “Ratio IC50” value worked out at 14 in data set [8] and 3.6 in the data set on Trypanosoma cruzi [5]. Further, the inhibition result in data set [2] is “inactive”. Moreover, the outcome in data set [6] was Active. Also, the selectivity ratio in data set [4] was above 625.
On to `O=C(NCCCn1cnc([N+](=O)[O-])n1)c1ccc(-c2ccccc2)cc1`, for which the pIC50 was 7.37 in the data set on Trypanosoma cruzi [1]; 6.23 in data set [3]; 7.30 in data set [9]; 5.08 with Leishmania donovani; 6.55 in [11]; 6.52 in data set [7]. Also, the negative-log IC50 (pIC50) in the data set on L6 is 3.93. The results for the “Ratio IC50” value (in data set [8]; in the data set on Trypanosoma cruzi [5]) were 6 and 36.3, respectively. The selectivity ratio in data set [4] was found to be 2780; in [10], 199.
On to `O=C(Cn1cnc([N+](=O)[O-])n1)Nc1nc2ccc(Cl)cc2s1`, for which the pIC50 was 5.18 in the data set with Trypanosoma cruzi [1], 4.31 in data set [3], 5.24 with Leishmania donovani and 3.79 with L6. Besides, the selectivity ratio was determined as 24.8 in data set [4], 3.4 in data set [10] and 28 in data set [12]. For the same compound, in the data set with Trypanosoma cruzi [5], the “Ratio IC50” value was found to be 0.2.
As to `O=C(Cn1cnc([N+](=O)[O-])n1)Nc1nc2cc(Cl)ccc2o1`, the pIC50 in the data set on Trypanosoma cruzi [1] was 5.10; in data set [3], 4.46; in the data set with Leishmania donovani it was 5.33; in the data set on L6, 4.58. The selectivity ratio is 3.3 in data set [4], below 1 in data set [10] and 5.6 in data set [12]. Further, the “Ratio IC50” value with Trypanosoma cruzi [5] is given as 0.2.
On to `O=C(Cn1cnc([N+](=O)[O-])n1)N1CCC(Cc2ccccc2)CC1`, for which the pIC50 with Trypanosoma cruzi [1] is 6.51; in [3], 5.47; in the data set with Leishmania donovani, 4.29; in data set [7], below 5.00; in the data set on L6, 3.84. Also, the inhibition result in data set [2] was “inactive”. Besides, the selectivity ratio in [4] came out at 468. Further, the “Ratio IC50” value with Trypanosoma cruzi [5] stood at 5.1.
Turning to `O=C(NCCCCn1cnc([N+](=O)[O-])n1)c1ccc(OC(F)(F)F)cc1`, the pIC50 in the data set on Trypanosoma cruzi [1] was 6.95; in data set [3], 5.86; in data set [9] it was 7.00; with Leishmania donovani it was 4.89; in data set [11], 5.98; in data set [7], 5.44. Moreover, the pIC50 with L6 was below 3.57. The “Ratio IC50” value amounted to 11 in [8] and 13.8 in the data set with Trypanosoma cruzi [5]. For the same compound, in data set [2], the inhibition result is “inactive”. Further, the selectivity ratio in data set [4] is above 2380; in [10] it was above 193.
As to `O=C(NCCCn1cnc([N+](=O)[O-])n1)Nc1cc(C(F)(F)F)cc(C(F)(F)F)c1`, the pIC50 in the data set with Trypanosoma cruzi [1] is 6.13; in data set [3], 5.22; in [9], 6.74; in the data set on Leishmania donovani, 4.94; in [11] it was 6.09; in data set [7], 6.00. Besides, in the data set on L6, the pIC50 is 4.62. The results for the “Ratio IC50” value (in data set [8]; in the data set on Trypanosoma cruzi [5]) were 5 and 2.1, respectively. For the same compound, the selectivity ratio in data set [4] was 33; in [10], 4.
With `O=[N+]([O-])c1ncn(CCCNS(=O)(=O)c2ccc(Cl)s2)n1`, the pIC50 was 6.36 in the data set with Trypanosoma cruzi [1]; 5.70 in data set [3]; 6.64 in data set [9]; 4.48 in the data set on Leishmania donovani; 5.36 in data set [11]; 5.64 in data set [7]. In addition, the negative-log IC50 (pIC50) in the data set on L6 is 3.61. Also, the “Ratio IC50” value in data set [8] was determined as 19; with Trypanosoma cruzi [5], 3.6. Besides, the selectivity ratio in [4] worked out at 556; in data set [10], 122; in [12], 7.4.
As for `CC1CS(=O)(=O)CCN1/N=C/c1ccc([N+](=O)[O-])o1` (stereo not drawn) [NIFURTIMOX], the “Ratio IC50” value in data set [8] came to 13. Further, the outcome in [6] was Active.
As to `O=[N+]([O-])c1ncn(CCCCNS(=O)(=O)c2ccc(OC(F)(F)F)cc2)n1`, the pIC50 in the data set with Trypanosoma cruzi [1] is 6.69; in data set [3], 6.32; with Leishmania donovani, 5.11; with L6, 3.95. Also, the values for the selectivity ratio in data set [4], in data set [10] and in data set [12] were 552, 235 and 14.4, respectively. Moreover, the “Ratio IC50” value in the data set with Trypanosoma cruzi [5] is on record as 7.7.
For the compound `Cc1ccc2nc(NC(=O)Cn3cnc([N+](=O)[O-])n3)sc2c1`, the pIC50 with Trypanosoma cruzi [1] is 5.74; in data set [3] it was 4.94; with Leishmania donovani, 5.23; in the data set on L6 it was 3.77. The values for the selectivity ratio in data set [4], in data set [10] and in data set [12] were 94.4, 14.8 and 28.7, respectively. The “Ratio IC50” value in the data set on Trypanosoma cruzi [5] was 0.9.
For the compound `O=[N+]([O-])c1ncn(CCNS(=O)(=O)c2ccc(C(F)(F)F)cc2)n1`, the pIC50 in the data set with Trypanosoma cruzi [1] was 6.10; in data set [3], 5.55; in the data set with Leishmania donovani, 4.49; in data set [7], below 5.00; in the data set with L6, 3.70. In addition, in [6], the outcome was Active. In addition, in data set [4], the selectivity ratio was found to be 248. For the same compound, in the data set with Trypanosoma cruzi [5], the “Ratio IC50” value stood at 1.9.
`O=[N+]([O-])c1ncn(CCCNS(=O)(=O)c2ccc(C(F)(F)F)cc2)n1`: the pIC50 with Trypanosoma cruzi [1] is 6.44; in data set [3], 6.30; in [9], 6.60; with Leishmania donovani, 4.88; in data set [11] it was 5.11; in data set [7], 5.47. This compound gave a pIC50 in the data set with L6 of 3.63. For the same compound, the “Ratio IC50” value in [8] is reported as 31; in the data set with Trypanosoma cruzi [5], 4.4. The inhibition entry in data set [2] is “inactive”. The result in data set [6] was Active. Also, the results for the selectivity ratio in [4] and in data set [10] were 656 and 467, respectively.
Take `O=C(NCCCn1cnc([N+](=O)[O-])n1)c1ccc2ccccc2n1`: the pIC50 with Trypanosoma cruzi [1] is 6.86; in data set [3], 5.49; with Leishmania donovani it was 4.70; in data set [7], below 5.00; in the data set with L6, 3.66. The inhibition result in [2] was “inactive”. In addition, in data set [6], the result was Active. Moreover, the selectivity ratio in [4] was found to be 1580. In addition, in the data set with Trypanosoma cruzi [5], the “Ratio IC50” value amounted to 11.3.
`O=C(Cn1cnc([N+](=O)[O-])n1)NCc1ccccc1`: the pIC50 with Trypanosoma cruzi [1] was 5.47; in [3], 5.00; in the data set on Leishmania donovani, 4.55; in [7], below 5.00; with L6 it was 3.46. In data set [6], the outcome was Active. Moreover, in [4], the selectivity ratio turned out to be 102. The “Ratio IC50” value in the data set with Trypanosoma cruzi [5] was found to be 0.5.

The values above are taken from ChEMBL document CHEMBL2069274, “Novel 3-nitro-1H-1,2,4-triazole-based amides and sulfonamides as potential antitrypanosomal agents” (J Med Chem, 2012).
